TAAR1 ag = human TAAR1 agonists, primary screen, Fluo-8 calcium fluorescence, CHO RD-HGA16 cells; vehicle wells 0%, saturating PEA agonist 100%; Trace amine-associated receptor 1 (Homo sapiens), Q96RJ0; actives 0.99% (n = 360,000); activation, % at 3 µM;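 active means activation above the mean activation of all test compounds in the run plus 3 SD, cut at about 38% in these data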
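System: CHO-derived RD-HGA16 cells with stable Gα16 and human TAAR1. Times: 17-24 h plating, Fluo-8 75 min 37 °C, 30 min RT. Measured by: calcium-sensitive Fluo-8 signal, excitation 470-495, emission 515-575 nm. Read-out basis: % activation relative to PEA EC100 response. Control set: DMSO and PEA EC100. Repeats: no replicates (n 1).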
TAAR1 antag = human TAAR1 antagonists, primary screen, Fluo-8 calcium fluorescence, CHO RD-HGA16 cells; Trace amine-associated receptor 1 (Homo sapiens), Q96RJ0; inhibition, % at 3 µM; actives 1.5% (n = 360,000); antagonist;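 active means inhibition above a per-plate cutoff, the mean inhibition of test compounds on that plate plus 3 SD, cut at about 49% in these data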;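 further: 0% = DMSO plus EC80 beta-PEA response and 100% = DMSO alone without agonist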
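test system = CHO RD-HGA16 cells bearing hTAAR1 | replication = singlicate | controls = DMSO-only wells and EC80 β-PEA-stimulated wells | reagent = EC80 β-phenethylamine stimulus | read-out basis = percent inhibition of PEA-evoked calcium signal, max/basal emission ratio | schedule = seeding 17-24 h prior, 75-min 37 °C, 30-min RT dye loading | signal = kinetic Fluo-8 calcium fluorescence measurement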
OX1R antag-1 = OX1R (HCRTR1) antagonists, primary screen, fluorescence, CHO/OX1R cells, Fluo-8 calcium, orexin A; Orexin/Hypocretin receptor type 1 (Homo sapiens), O43613; Fluo-8 calcium fluorescence; inhibition, % at 5 µM; actives 0.43% (n = 330,000); AID 434989, 2010;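 active means inhibition above its plate's threshold, mean inhibition of all tested compounds on the plate plus 3 SD, cut at about 37% in these data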;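 further: 0% = orexin A challenge wells and 100% = SB-334867-A antagonist wells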
Target sequence (O43613 whole entry, looked up): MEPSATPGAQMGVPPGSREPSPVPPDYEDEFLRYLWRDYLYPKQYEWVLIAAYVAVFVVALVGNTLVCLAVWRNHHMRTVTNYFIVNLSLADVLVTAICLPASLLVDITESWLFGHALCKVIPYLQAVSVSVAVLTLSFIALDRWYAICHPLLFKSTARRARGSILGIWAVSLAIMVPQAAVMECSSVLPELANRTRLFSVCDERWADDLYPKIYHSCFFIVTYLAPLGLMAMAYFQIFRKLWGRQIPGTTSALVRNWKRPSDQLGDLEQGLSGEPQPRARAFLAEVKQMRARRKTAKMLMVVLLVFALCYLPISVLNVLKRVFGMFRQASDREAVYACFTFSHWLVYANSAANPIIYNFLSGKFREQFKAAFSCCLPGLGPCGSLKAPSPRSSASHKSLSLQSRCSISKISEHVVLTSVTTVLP
OX1R antag-2 = antagonists of human orexin 1 receptor (OX1R); Orexin/Hypocretin receptor type 1 (Homo sapiens), O43613; OX1R-expressing cells, FRET antagonist read-out; inhibition, % at 6.6 µM; actives 1.8% (n = 330,000); in the data active means inhibition mostly above about 38%, no sharp cut-off; inactive means mostly below about 40%;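 further: 0% = agonist challenge alone and 100% = reference antagonist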
GPR7 antagonist = GPR7 receptor antagonists, primary screen, cell-based, fluorescence, single concentration; Neuropeptides B/W receptor type 1 (Homo sapiens), P48145; GPR7-expressing cells, fluorescence antagonist assay; inhibition, % at 4.4 µM; actives 1.1% (n = 290,000); AID 1861, 2009; in the data active means inhibition above about 16%, passing the limit was not always enough;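 further: cells stimulated with the agonist NPW; 0% = agonist with vehicle and 100% = vehicle without agonist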
CHO parental Ca = ATP-evoked calcium signal inhibitors, parental CHO, primary screen, counter-screen for OX1R antagonist project, cell-based, fluorescence, Fluo-8 calcium dye; parental CHO-K1, ATP-induced calcium, Fluo-8 fluorescence; inhibition, % at 5.6 µM; actives 0.63% (n = 330,000); AID 463079, 2010;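 active means inhibition above that plate's mean sample inhibition plus 3 SD, cut at about 26% in these data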;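 further: 0% = ATP-challenged DMSO wells and 100% = DMSO wells without ATP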
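Material: parental CHO cells / Compound: single nominal dose of 5.6 µM per compound / Signal: Fluo-8 fluorescence / Replicates: singlicate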
GPR7 antag conf = GPR7 receptor antagonists, confirmation, cell-based, fluorescence, single concentration; shares compounds with GPR7 antagonist; GPR7-expressing cells, calcium fluorescence antagonist mode; inhibition, % at 4.4 µM; actives 52% (n = 2,400); in the data active means inhibition above about 24%;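 further: stimulated with the GPR7 agonist NPW; 0% = agonist plus vehicle and 100% = vehicle alone without agonist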
MCHR1 antag = MCHR1 antagonists in cells, counter-screen for GPR7 antagonist project, cell-based, fluorescence, human. inhibition, % at 4.4 µM. shares compounds with GPR7 antagonist. MCHR1-expressing cells, fluorescence antagonist assay. AID 2148, 2009. actives 62% (n = 2,400); in the data active means inhibition above about 22%;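 further: 0% = vehicle with agonist and 100% = vehicle without agonist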
* = called active by the depositor; . = no result given. Compounds with a hit are over-represented: about 4.6% of the library has one in this group of screens.

SMILES	TAAR1 ag	TAAR1 antag	OX1R antag-1	OX1R antag-2	GPR7 antagonist	CHO parental Ca	GPR7 antag conf	MCHR1 antag
CCCCN(C=O)c1c(CC)nc2ccc(C(=O)N3CCN(c4ccccc4)CC3)cn12	0	-1	.	.	.	.	.	.
CCc1ccccc1NC(=O)c1cc(=O)c2ccccc2o1	8	2	-12	33	-12	-21	.	.
CN(C)c1ccc(-c2nn3c(-c4ccccc4Cl)nnc3s2)cc1	5	10	11	59*	25*	6	33*	75*
N#CC(=Cc1ccnc2ccccc12)c1ccccc1	5	32	.	.	.	.	.	.
CCc1ccccc1NC(=O)COc1ccc(C(=S)N2CCCC2)cc1	4	9	-1	46*	23*	-15	-9	2
CC(=O)Nc1ccc(NC(=O)COC(=O)C2c3ccccc3Oc3ccccc32)cc1	5	4	.	.	23*	.	3	7
CCCN1CCCCC(NC(=O)c2ccc(-c3ccccc3)cc2)C1=O (centres undefined)	0	-1	.	.	.	.	.	.
CC(=O)c1ccc(NC(=O)CSc2ccc(-c3sc(C)nc3C)nn2)cc1	13	64*	-7	19	26*	-3	43*	76*
C/C(=N\NC(=O)Cc1ccc([N+](=O)[O-])cc1)c1cccnc1	1	-22	.	.	23*	.	0	16
Cc1cc(OCCCC(=O)Nc2cccc(-n3cnnn3)c2)ccc1Cl	7	60*	22	14	29*	32	48*	82*
COc1ccc(NC(=O)c2cccc(Oc3ccc([N+](=O)[O-])cc3Cl)c2)cc1	2	20	-13	12	34*	-12	11	36*
Cc1ccc(CSc2nnc(-c3cccc(S(=O)(=O)N4CCOCC4)c3)n2CC(C)C)cc1	6	0	-20	8	35*	-10	19	25*
CN(CCOc1ccccc1)C(=O)c1cc([N+](=O)[O-])ccc1N1CCOCC1	3	1	-19	41	.	-10	.	.
CC(C)C[C@H]1COc2c(Cl)cccc2S(=O)(=O)N1	-1	-4	.	.	.	.	.	.
O=C(c1ccco1)N1CCC(c2nc(-c3ccccc3Cl)no2)CC1	15	1	-10	5	28*	0	0	1
CC(=O)Nc1ccc(S(=O)(=O)NCCC(=O)OC(C)C(=O)c2ccc(C)cc2)cc1 (centres undefined)	5	28	-7	35	27*	18	20	45*
COc1cc(C=Cc2nnc3c4ccccc4cnn23)cc(OC)c1OC	5	13	.	.	.	.	.	.
CN(C(=O)c1ccc2c(c1)OCO2)C1(C(=O)NC2CCCCC2)CCCCC1	20	-3	4	39	12	-12	.	.
COc1ccc(-n2c(=S)[nH]c3[nH]ncc3c2=O)cc1	2	-12	0	3	23*	-7	0	4
O=C(Nc1ccc(OC(F)F)c(Cl)c1)Nc1ccc2c(c1)OCO2	7	38	45*	44	26*	37*	13	56*
COc1cc(/C=C2\SC(=S)N(C(Cc3ccccc3)C(=O)O)C2=O)ccc1O (centres undefined)	24	9	27	26	22*	20	9	20
O=C(NCC1CCN(C(=O)C(=O)c2cc3ccccc3o2)CC1)c1cccnc1	0	-2	.	.	.	.	.	.
Cc1ccc(CS(=O)(=O)c2ncc(Cl)c(C(=O)Nc3ccc(OC(F)F)cc3)n2)cc1	-1	28	51*	25	43*	59*	84*	96*
Cc1noc(/C=C/N(C)C)c1S(=O)(=O)N1CCCC(C(=O)N2CCCCC2)C1 (centres undefined)	-1	-25	-32	6	27*	-11	-5	4
CCOC(=O)C1CCN(CCC(=O)Nc2ccccc2)CC1	4	-19	-4	13	51*	-10	3	-4
SMILES	TAAR1 ag	TAAR1 antag	OX1R antag-1	OX1R antag-2	GPR7 antagonist	CHO parental Ca	GPR7 antag conf	MCHR1 antag
CCOc1ccc(S(=O)(=O)Nc2cc(OC)ccc2OC)cc1	6	-14	-11	6	23*	8	18	34*
COc1cc(N)c2ncccc2c1Br	2	0	.	.	.	.	.	.
Cc1ccc(C)c(NS(=O)(=O)c2c(C)ccc3nsnc23)c1	9	6	-11	28	-20	-14	.	.
CC(C)C[C@H](NC(=O)N1c2ccccc2NC(=O)[C@@H]1C(C)C)C(=O)N[C@@H](Cc1ccccc1)C(=O)O	0	-1	3	16	-7	-7	.	.
CCOc1ccc2nc(NC(=O)CSc3cn[nH]n3)sc2c1	-1	14	-2	34	22*	5	-4	6
COc1cccc(CN2CCC(N(CCc3ccccc3)Cc3ccccc3)CC2)c1OC	4	5	-33	5	23*	-19	35*	40*
N#Cc1ccc(CSc2nnc(Cc3cccs3)n2Cc2ccco2)cc1	.	.	-2	23	25*	2	28*	20
CCCCC1CC(CSc2ncn[nH]2)OC1=O (centres undefined)	4	8	-12	0	2	0	.	.
COc1cc(OC)cc(C2=Cc3ccc(OC)cc3C(CC(C)=O)N2c2ccc(C#CCCO)cc2)c1 (centres undefined)	1	-2	.	.	.	.	.	.
CN(C(=O)COC(=O)Cc1ccc(Br)cc1)c1c(N)n(Cc2ccccc2)c(=O)[nH]c1=O	1	-17	.	.	.	.	.	.
O=C(Nc1ccc(F)cc1F)NC1CCN(S(=O)(=O)c2ccc(F)cc2)CC1	3	7	-6	5	37*	-9	18	6
CN1CCN(C(=S)c2cn(CCOc3ccccc3)c3ccccc23)CC1	4	-6	-18	16	27*	-16	20	11
